Assay results reported in ChEMBL document CHEMBL4715754, “Slowing down fat digestion and absorption by an oxadiazolone inhibitor targeting selectively gastric lipolysis” (2016).

How the values were obtained:
[1] = target: T1, Pancreatic lipase-related protein 2 (Cavia porcellus) (UniProt P81139); experiment: Inhibition of recombinant guinea pig PL-RP2 expressed in Aspergillus oryzae preincubated for 1 hr at 25 degreeC
T1 sequence (whole entry): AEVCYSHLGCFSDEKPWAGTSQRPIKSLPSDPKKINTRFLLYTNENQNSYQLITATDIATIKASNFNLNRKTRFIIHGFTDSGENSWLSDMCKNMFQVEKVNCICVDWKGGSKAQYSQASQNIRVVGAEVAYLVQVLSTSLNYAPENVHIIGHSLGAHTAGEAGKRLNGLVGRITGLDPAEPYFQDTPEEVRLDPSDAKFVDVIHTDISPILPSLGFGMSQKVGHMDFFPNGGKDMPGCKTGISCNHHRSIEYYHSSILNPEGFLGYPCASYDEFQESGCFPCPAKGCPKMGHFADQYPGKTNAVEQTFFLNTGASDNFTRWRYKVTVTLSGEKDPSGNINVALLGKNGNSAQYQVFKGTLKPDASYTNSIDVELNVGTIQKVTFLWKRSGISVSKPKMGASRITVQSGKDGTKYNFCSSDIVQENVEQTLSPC

[2] = target: T2, Pancreatic triacylglycerol lipase (Homo sapiens) (UniProt P16233); experiment: Inhibition of human pancreatic lipase at 400:1 molar excess compound concentration preincubated for 30 mins at 25 degreeC relative to control
T2 sequence (whole entry): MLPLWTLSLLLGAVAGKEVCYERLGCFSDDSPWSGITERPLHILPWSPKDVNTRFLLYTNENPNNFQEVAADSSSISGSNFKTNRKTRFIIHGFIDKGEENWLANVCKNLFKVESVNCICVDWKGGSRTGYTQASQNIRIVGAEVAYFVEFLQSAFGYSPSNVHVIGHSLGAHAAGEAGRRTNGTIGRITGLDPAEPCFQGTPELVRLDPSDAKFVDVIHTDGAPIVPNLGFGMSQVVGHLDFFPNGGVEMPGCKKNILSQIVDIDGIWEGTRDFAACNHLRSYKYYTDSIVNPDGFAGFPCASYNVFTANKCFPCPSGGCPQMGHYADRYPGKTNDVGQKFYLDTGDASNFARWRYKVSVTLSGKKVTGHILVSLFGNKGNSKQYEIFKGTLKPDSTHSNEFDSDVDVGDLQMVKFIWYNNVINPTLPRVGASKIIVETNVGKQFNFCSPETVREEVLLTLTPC
In short: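 Pancreatic lipase from human pancreatic juice (54 µg/mL HPL stock) or porcine pancreatic extract (32 µg/mL PPL stock) was held in 10 mM MES pH 7.0, 150 mM NaCl. It was pre-incubated with inhibitor from DMSO stock for 30 min at 25 °C with 4 mM NaTDC at varied molar excess. Residual activity was read by pH-stat on tributyrin at 37 °C, pH 8.0, with 2 mM CaCl₂ and 4 mM NaTDC. x_I50 was taken from residual activity; DMSO-only controls were run.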

Homo sapiens = species on record: Homo sapiens; experiment: Inhibition of human pancreatic carboxylesterase preincubated for 1 hr at 25 degreeC
[3] = target: T3, Gastric triacylglycerol lipase (Rattus norvegicus) (UniProt P04634); experiment: Inhibition of rat lingual lipase preincubated for 1 hr at 25 degreeC
T3 sequence (whole entry): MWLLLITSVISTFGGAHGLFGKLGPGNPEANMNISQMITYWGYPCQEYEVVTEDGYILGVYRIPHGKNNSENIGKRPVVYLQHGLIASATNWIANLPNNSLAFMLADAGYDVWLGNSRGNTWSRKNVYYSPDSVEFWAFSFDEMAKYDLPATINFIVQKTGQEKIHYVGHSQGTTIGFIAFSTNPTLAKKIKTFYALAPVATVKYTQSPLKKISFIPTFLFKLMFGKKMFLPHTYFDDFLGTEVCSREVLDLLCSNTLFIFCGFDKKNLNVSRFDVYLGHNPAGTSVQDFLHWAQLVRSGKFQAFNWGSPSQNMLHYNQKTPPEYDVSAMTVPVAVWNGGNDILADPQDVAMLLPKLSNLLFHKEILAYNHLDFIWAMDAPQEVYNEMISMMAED
In short: (§1)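 Enzyme pre-incubated with inhibitor (DMSO stock) at fixed molar excess for 1 h at 25 °C without substrate: hCEH x_I=4 (1 mM NaTDC assay), RLL and DGL x_I=20 with 4 mM NaTDC, GPLRP2 x_I=2 with 2 mM NaTDC. Residual activity sampled at intervals by pH-stat on tributyrin emulsion at 37 °C; t1/2 taken at 50% residual activity. DMSO-only controls; at least triplicate.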

[4] = target: T1, Pancreatic lipase-related protein 2 (Cavia porcellus); experiment: Inhibition of recombinant guinea pig PL-RP2 expressed in Aspergillus oryzae assessed as residual activity by measuring half-inactivation time at 2:1 molar excess compound concentration preincubated for 1 hr at 25 degreeC; in short: as §1
Rattus norvegicus [5] = experiment: Inhibition of lipolysis in mesenteric lymph duct-cannulated Wistar rat model assessed as initial velocity of fatty acid output at 5.3 mg/kg supplemented with olive oil emulsion and measured after 24 hrs (reference value: 12.3 +/- 0.46 mg/ml/h); type: functional
Rattus norvegicus [6] = experiment: Inhibition of lipolysis in mesenteric lymph duct-cannulated Wistar rat model assessed as Tmax for maximum fatty acid concentration at 5.3 mg/kg supplemented with olive oil emulsion and measured after 24 hrs (reference value: 6 hrs); type: functional, organism-based
In short: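 Male Wistar rats (8 weeks, 300-350 g), fat-free diet 24 h, mesenteric lymph duct cannulated under ketamine/xylazine. Given 0.8 mL olive oil emulsion (530 mg fatty acids) premixed with inhibitor at 5.3 mg/kg by mouth, then 0.5 mL water. Lymph collected over 24 h; total fatty acids by GC-FID of methyl esters. 7 rats per group; one-way ANOVA with Fisher's test.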

[7] = target: T4, Pancreatic triacylglycerol lipase (Sus scrofa) (UniProt P00591); conditions: dose 4.9 mg/ml, time 30-90 min
T4 sequence (whole entry): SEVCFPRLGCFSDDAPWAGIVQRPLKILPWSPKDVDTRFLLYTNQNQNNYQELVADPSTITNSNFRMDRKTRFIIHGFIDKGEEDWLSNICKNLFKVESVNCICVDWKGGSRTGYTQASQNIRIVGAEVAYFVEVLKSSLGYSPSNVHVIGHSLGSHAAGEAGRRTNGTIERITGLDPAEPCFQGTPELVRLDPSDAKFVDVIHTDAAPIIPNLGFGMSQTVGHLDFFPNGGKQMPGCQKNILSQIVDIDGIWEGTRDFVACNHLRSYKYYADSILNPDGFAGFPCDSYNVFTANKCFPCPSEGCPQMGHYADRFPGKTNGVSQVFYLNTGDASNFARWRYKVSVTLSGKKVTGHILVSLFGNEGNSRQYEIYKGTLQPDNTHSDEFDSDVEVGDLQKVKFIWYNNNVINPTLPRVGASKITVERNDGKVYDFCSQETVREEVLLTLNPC

[8] = target: T4, Pancreatic triacylglycerol lipase (Sus scrofa); experiment: Inhibition of porcine pancreatic lipase at 4.1 mg/ml under duodenal phase at pH 6.5 using solid test meal measured after 30 to 90 mins relative to control; conditions: time 30-90 min

`CCCCCCCCCCC[C@@H](C[C@@H]1OC(=O)[C@H]1CCCCCC)OC(=O)[C@@H](CC(C)C)NC=O` gave an XI50 [1] of 0.53 molar excess, an inhibition [2] of 91.5% and an XI50 (Homo sapiens) of 0.78 molar excess. The XI50 [3] was 0.7 molar excess, the T1/2 [4] was 24 s and the V0 (Rattus norvegicus [5]) was 4.4 mg/mL/h. For the same molecule, the Tmax (Rattus norvegicus [6]) was 6 h and the inhibition [7] was 100%.

`O=c1oc(OCCOCc2ccccc2)nn1-c1cccc(Oc2ccccc2)c1` was tested, and the XI50 [1] was 0.64 molar excess, the inhibition [2] was 19.3% and the XI50 (Homo sapiens) was 1.42 molar excess. The XI50 [3] was 1.43 molar excess, the T1/2 [4] was 31.2 s and the inhibition [8] was 5.1%. The V0 (Rattus norvegicus [5]) was 9.8 mg/mL/h and the Tmax (Rattus norvegicus [6]) was 5 h.
